Holding throughout (type): functional
Experiment [1] concerns Staphylococcus epidermidis. Nature of the experiment: Antibacterial activity against methicillin-resistant Staphylococcus epidermidis at 160 ug/ml after 24 hrs by Oxford cup assay. The conditions noted are these: read-out: IZ. Put shortly:
(§1)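 Oxford cup diffusion: clinical isolate inoculum in 0.9% saline set by McFarland standard, spread evenly on nutrient agar. Cups placed equidistant on the surface and filled with compound solutions prepared as for the agar dilution test, at several concentrations. Inhibition zone measured after 24 h at 37 °C.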

Experiment [2] concerns Streptococcus agalactiae. In words: Antibacterial activity against Streptococcus agalactiae at 160 ug/ml after 24 hrs by Oxford cup assay. To be noted: read-out: IZ. Put shortly:
(§2)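 Oxford cup diffusion with clinical isolates. Inoculum made in 0.9% saline to a McFarland standard and spread evenly on nutrient agar. Compound solutions, prepared as for the agar dilution test, were added at the stated concentration to Oxford cups set equidistant on the agar surface. Inhibition zones were measured after 24 h at 37 °C.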

Experiment [3] has as its system Staphylococcus epidermidis. In words: Antibacterial activity against methicillin-resistant Staphylococcus epidermidis at 320 ug/ml after 24 hrs by Oxford cup assay. To be noted: read-out: IZ. Put shortly: as §1
In experiment [4] the test system is Staphylococcus aureus. In words: Antibacterial activity against methicillin-resistant Staphylococcus aureus at 80 ug/ml after 24 hrs by Oxford cup assay. To be noted: read-out: IZ. In a few lines:
as §1

The test system of experiment [5] is Staphylococcus aureus. Nature of the experiment: Antibacterial activity against methicillin-resistant Staphylococcus aureus after 48 hrs by agar dilution method. Put shortly:
(§3)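 Agar dilution per NCCLS: 2-fold serial dilutions incorporated into hot Mueller-Hinton agar. Clinical isolates grown from blood slants, suspended in sterile 0.90% NaCl to about 10⁵–10⁶ cfu/mL, spotted onto plates. Incubation 36.5 °C, 48 h. MIC taken as the lowest concentration giving complete growth inhibition. Run in triplicate at pH 7.40.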

The test system of experiment [6] is Escherichia coli. Nature of the experiment: Antibacterial activity against Escherichia coli at 80 ug/ml after 24 hrs by Oxford cup assay. The conditions noted are these: read-out: IZ. In a few lines: as §2
In experiment [7] the test system is Streptococcus agalactiae. In words: Antibacterial activity against Streptococcus agalactiae after 48 hrs by agar dilution method. In a few lines:
(§4)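 Agar dilution per NCCLS on clinical isolates. 2-fold serial dilutions of compound (2 mL) mixed into 18 mL hot Mueller-Hinton agar. Inoculum from blood slants, adjusted to approx. 10⁵–10⁶ cfu/mL in sterile 0.90% NaCl, then spotted onto the plates. Incubated 36.5 °C, 48 h. MIC is the lowest concentration giving complete growth inhibition. Run in triplicate at pH 7.40.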

Experiment [8] deals with Staphylococcus epidermidis. Nature of the experiment: Antibacterial activity against methicillin-resistant Staphylococcus epidermidis at 80 ug/ml after 24 hrs by Oxford cup assay. To be noted: read-out: IZ. In a few lines:
as §1

The test system of experiment [9] is Streptococcus agalactiae. In words: Antibacterial activity against Streptococcus agalactiae at 320 ug/ml after 24 hrs by Oxford cup assay. To be noted: read-out: IZ. Put shortly:
as §2

For experiment [10], the system named is Staphylococcus epidermidis. In words: Antibacterial activity against methicillin-resistant Staphylococcus epidermidis after 48 hrs by agar dilution method. Put shortly: as §3
For experiment [11], the system named is Escherichia coli. In words: Antibacterial activity against Escherichia coli at 320 ug/ml after 24 hrs by Oxford cup assay. The conditions noted are these: read-out: IZ. In a few lines:
as §2

For experiment [12], the system named is Streptococcus agalactiae. Nature of the experiment: Antibacterial activity against Streptococcus agalactiae at 80 ug/ml after 24 hrs by Oxford cup assay. The conditions noted are these: read-out: IZ. In a few lines: as §2
For experiment [13], the system named is Staphylococcus aureus. Nature of the experiment: Antibacterial activity against methicillin-resistant Staphylococcus aureus at 160 ug/ml after 24 hrs by Oxford cup assay. The conditions noted are these: read-out: IZ. In a few lines:
as §1

Experiment [14] relates to Escherichia coli. In words: Antibacterial activity against Escherichia coli at 160 ug/ml after 24 hrs by Oxford cup assay. The conditions noted are these: read-out: IZ. In a few lines: as §2
The test system of experiment [15] is Escherichia coli. In words: Antibacterial activity against Escherichia coli after 48 hrs by agar dilution method. Put shortly:
as §4

The subject of experiment [16] is Staphylococcus aureus. Nature of the experiment: Antibacterial activity against methicillin-resistant Staphylococcus aureus at 320 ug/ml after 24 hrs by Oxford cup assay. To be noted: read-out: IZ. Put shortly: as §1

Each structure is given as a SMILES string. ≈ marks a conversion by molar mass, not a printed value.

`C=C[C@]1(C)C[C@@H](OC(=O)CSC(C)(C)CNC(=O)[C@H](N)c2ccccc2)[C@]2(C)[C@H](C)CC[C@]3(CCC(=O)[C@H]32)[C@@H](C)[C@@H]1O`: the zone of inhibition at 160 µg/mL was determined as 10 mm in [1], 10.6 mm in the experiment on Streptococcus agalactiae [2], 9.98 mm with Staphylococcus aureus [13] and 11.3 mm in the experiment on Escherichia coli [14]. The zone of inhibition at 320 µg/mL in [3] is 10.8 mm; with Streptococcus agalactiae [9] it was 11 mm; with Escherichia coli [11], 10.8 mm; in the experiment with Staphylococcus aureus [16] it was 10.2 mm. Also, the zone of inhibition at 80 µg/mL in the experiment on Staphylococcus aureus [4] turned out to be 9.41 mm; in the experiment with Escherichia coli [6], 9.2 mm; in [8] it was 10.9 mm; with Streptococcus agalactiae [12], 10.1 mm. Further, the MIC is 2 µg/mL (≈ 3.34 µM) in the experiment with Staphylococcus aureus [5], 16 µg/mL (≈ 26.7 µM) against Streptococcus agalactiae [7], 16 µg/mL (≈ 26.7 µM) in experiment [10] and 8 µg/mL (≈ 13.4 µM) in the experiment on Escherichia coli [15].
As for `C=C[C@]1(C)C[C@@H](OC(=O)CSC(C)(C)CNC(=O)c2ccc(N)cc2)[C@]2(C)[C@H](C)CC[C@]3(CCC(=O)[C@H]32)[C@@H](C)[C@@H]1O`, the zone of inhibition at 160 µg/mL in experiment [1] stood at 18.1 mm; with Streptococcus agalactiae [2], 11.6 mm; with Staphylococcus aureus [13] it was 21.6 mm; in the experiment on Escherichia coli [14], 17.8 mm. The zone of inhibition at 320 µg/mL in [3] was 17.9 mm; with Streptococcus agalactiae [9] it was 11.4 mm; with Escherichia coli [11], 18.8 mm; in the experiment with Staphylococcus aureus [16], 22.2 mm. Further, the zone of inhibition at 80 µg/mL turned out to be 20.6 mm in the experiment with Staphylococcus aureus [4], 18.1 mm with Escherichia coli [6], 17.3 mm in experiment [8] and 10.9 mm in the experiment with Streptococcus agalactiae [12]. In addition, the MIC in the experiment on Staphylococcus aureus [5] was 0.25 µg/mL (≈ 0.427 µM); against Streptococcus agalactiae [7], 0.5 µg/mL (≈ 0.855 µM); in experiment [10] it was 0.5 µg/mL (≈ 0.855 µM); in the experiment on Escherichia coli [15] it was 2 µg/mL (≈ 3.42 µM).

These data come from ChEMBL document CHEMBL2375359, “Synthesis and antibacterial evaluation of novel pleuromutilin derivatives” (2013).
